Test results: ChEMBL document CHEMBL3856209, “Novel pyrazolopyridine derivatives as potential angiogenesis inhibitors: Synthesis, biological evaluation and transcriptome-based mechanistic analysis” (Eur J Med Chem, 2016)
Active and inactive are the calls of the source.

What was measured:
HUVEC [1] = experiment: Effect on ZAK gene expression in serum-starved HUVEC after 24 hrs by microarray analysis relative to control; format: functional, Homo sapiens
HUVEC [2] = experiment: Effect on ZWINT gene expression in serum-starved HUVEC after 24 hrs by microarray analysis relative to control; format: functional, Homo sapiens
Procedure, shortened: (§1)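 Confluent serum-starved HUVEC (primary, pooled from 3–5 donors, passage ≤4) treated with 2 μM compound or DMSO vehicle in 2.5% FBS for 6 h or 24 h. Total RNA hybridized to Illumina Human-HT12 arrays, background-corrected, vst-transformed and rsn-normalized. Differential expression versus DMSO by moderated paired t-test (p < 0.05, |log2 fold change| > 0.5).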

HUVEC [3] = experiment: Effect on PNISR gene expression in serum-starved HUVEC after 24 hrs by microarray analysis relative to control; format: functional, Homo sapiens
Procedure, shortened: (§2)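 Serum-starved confluent HUVEC (pooled from 3–5 donors, passage ≤4) were treated with 2 μM compound or vehicle in 2.5% FBS for 6 h or 24 h, and total RNA was isolated. Hybridization was on Illumina Human-HT12. Data were processed with bgAdjust, vst and rsn normalization. Changes versus DMSO were called by moderated paired t-test at p < 0.05 and |log2 fold change| > 0.5.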

HUVEC [4] = experiment: Effect on ITGA2 gene expression in serum-starved HUVEC after 24 hrs by microarray analysis relative to control; format: functional, Homo sapiens
Procedure, shortened: (§3)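 Confluent, serum-starved HUVEC (pooled from 3–5 donors, passage ≤4) treated with 2 μM compound or vehicle with 2.5% FBS for 6 h or 24 h. Total RNA hybridized to Illumina Human-HT12 arrays. Data were background-corrected, vst-transformed and rsn-normalized. Hits called by moderated paired t-test versus DMSO-treated cells, p < 0.05 and log2 fold change >|0.5|.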

HUVEC [5] = experiment: Effect on ASPM gene expression in serum-starved HUVEC after 6 hrs by microarray analysis relative to control; format: functional, Homo sapiens
Procedure, shortened: (§4)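 Serum-starved confluent HUVEC treated with 2 μM compound or DMSO in 2.5% FBS for 6 h or 24 h; RNA hybridized to Illumina Human-HT12 arrays. Data background-corrected, vst-transformed and rsn-normalized. Differential probes called by moderated paired t-test (limma) at p < 0.05 and log2 fold change >|0.5| vs DMSO.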

HUVEC [6] = experiment: Effect on CKS2 gene expression in serum-starved HUVEC after 6 hrs by microarray analysis relative to control; format: functional, Homo sapiens; procedure, shortened: as §3
HUVEC [7] = experiment: Effect on CENPA gene expression in serum-starved HUVEC after 6 hrs by microarray analysis relative to control; format: functional, Homo sapiens; procedure, shortened: as §4
HUVEC [8] = experiment: Effect on CYTL1 gene expression in serum-starved HUVEC after 24 hrs by microarray analysis relative to control; format: functional, Homo sapiens
Procedure, shortened: (§5)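 Serum-starved confluent HUVEC (primary, pooled from 3–5 donors, passage ≤4) treated with 2 μM test compound or DMSO vehicle (working dilutions ≤0.1% v/v) in presence of 2.5% FBS for 6 h or 24 h; total RNA hybridized to Illumina Human-HT12 arrays; background correction, vst, rsn normalization; moderated paired t-test versus DMSO, thresholds p < 0.05 and log2 fold change >|0.5|.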

HUVEC [9] = experiment: Effect on HJURP gene expression in serum-starved HUVEC after 6 hrs by microarray analysis relative to control; format: functional, Homo sapiens
HUVEC [10] = experiment: Effect on ZMAT3 gene expression in serum-starved HUVEC after 6 hrs by microarray analysis relative to control; format: functional, Homo sapiens
HUVEC [11] = experiment: Effect on UBE2J1 gene expression in serum-starved HUVEC after 6 hrs by microarray analysis relative to control; format: functional, Homo sapiens
HUVEC [12] = experiment: Effect on FTH1P8 gene expression in serum-starved HUVEC after 6 hrs by microarray analysis relative to control; format: functional, Homo sapiens; procedure, shortened: as §3
HUVEC [13] = experiment: Effect on FAM213A gene expression in serum-starved HUVEC after 6 hrs by microarray analysis relative to control; format: functional, Homo sapiens; procedure, shortened: as §1
HUVEC [14] = experiment: Effect on FAM212A gene expression in serum-starved HUVEC after 24 hrs by microarray analysis relative to control; format: functional, Homo sapiens; procedure, shortened: as §5
HUVEC [15] = experiment: Effect on ANGPT2 gene expression in serum-starved HUVEC after 6 hrs by microarray analysis relative to control; format: functional, Homo sapiens; procedure, shortened: as §4
HUVEC [16] = experiment: Effect on HLA-DRA gene expression in serum-starved HUVEC after 6 hrs by microarray analysis relative to control; format: functional, Homo sapiens
HUVEC [17] = experiment: Effect on CCL8 gene expression in serum-starved HUVEC after 24 hrs by microarray analysis relative to control; format: functional, Homo sapiens; procedure, shortened: as §1
HUVEC [18] = experiment: Effect on NEDD9 gene expression in serum-starved HUVEC after 24 hrs by microarray analysis relative to control; format: functional, Homo sapiens; procedure, shortened: as §2
HUVEC [19] = experiment: Effect on TMEM154 gene expression in serum-starved HUVEC after 24 hrs by microarray analysis relative to control; format: functional, Homo sapiens
HUVEC [20] = experiment: Effect on HMGCR gene expression in serum-starved HUVEC after 6 hrs by microarray analysis relative to control; format: functional, Homo sapiens; procedure, shortened: as §3
[21] = Downregulation of CDC20 gene expression in serum-starved HUVEC at 2 uM after 24 hrs by qRT-PCR analysis; format: functional, cell-based; settings: Homo sapiens
Procedure, shortened: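 Serum-starved confluent HUVEC treated with 2 μM compound or vehicle in 2.5% FBS for 24 h. Total RNA isolated and qRT-PCR run in triplicate (95 °C 5 min; 40 cycles of 95 °C 5 s, 58 °C 20 s, 72 °C 5 s), normalized to RPS18S. Fold change vs control, n = 3.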

HUVEC [22] = experiment: Effect on RNU1-28P gene expression in serum-starved HUVEC after 6 hrs by microarray analysis relative to control; format: functional, Homo sapiens
HUVEC [23] = experiment: Effect on SCD gene expression in serum-starved HUVEC after 24 hrs by microarray analysis relative to control; format: functional, Homo sapiens
HUVEC [24] = experiment: Effect on CCL5 gene expression in serum-starved HUVEC after 6 hrs by microarray analysis relative to control; format: functional, Homo sapiens; procedure, shortened: as §4
HUVEC [25] = experiment: Effect on KIF4A gene expression in serum-starved HUVEC after 6 hrs by microarray analysis relative to control; format: functional, Homo sapiens
[26] = Upregulation of SQLE gene expression in serum-starved HUVEC at 2 uM after 24 hrs by qRT-PCR analysis; format: functional, cell-based; settings: Homo sapiens
HUVEC [27] = experiment: Effect on ANKRD1 gene expression in serum-starved HUVEC after 6 hrs by microarray analysis relative to control; format: functional, Homo sapiens; procedure, shortened: as §1
HUVEC [28] = experiment: Effect on RNU1-1 gene expression in serum-starved HUVEC after 6 hrs by microarray analysis relative to control; format: functional, Homo sapiens
HUVEC [29] = experiment: Effect on KRT7 gene expression in serum-starved HUVEC after 6 hrs by microarray analysis relative to control; format: functional, Homo sapiens
HUVEC [30] = experiment: Effect on COL8A1 gene expression in serum-starved HUVEC after 6 hrs by microarray analysis relative to control; format: functional, Homo sapiens; procedure, shortened: as §3
HUVEC [31] = experiment: Effect on COL4A3BP gene expression in serum-starved HUVEC after 24 hrs by microarray analysis relative to control; format: functional, Homo sapiens; procedure, shortened: as §1
HUVEC [32] = experiment: Effect on IL10 gene expression in serum-starved HUVEC after 6 hrs by microarray analysis relative to control; format: functional, Homo sapiens; procedure, shortened: as §3
HUVEC [33] = experiment: Effect on MIR181A2HG gene expression in serum-starved HUVEC after 24 hrs by microarray analysis relative to control; format: functional, Homo sapiens; procedure, shortened: as §2
HUVEC [34] = experiment: Effect on MMP1 gene expression in serum-starved HUVEC after 6 hrs by microarray analysis relative to control; format: functional, Homo sapiens; procedure, shortened: as §2
HUVEC [35] = experiment: Effect on RETSAT gene expression in serum-starved HUVEC after 6 hrs by microarray analysis relative to control; format: functional, Homo sapiens

Compound: COc1ccc(Cn2nc(-c3ccccc3)c3cc(Cl)nc(N4CCNCC4)c32)cc1
- log2FC (HUVEC [1]): 0.0198
- log2FC (HUVEC [2]): -0.5572
- log2FC (HUVEC [3]): 0.0521
- log2FC (HUVEC [4]): -0.0226
- fold change (FC) (HUVEC [5]): 0.1684
- log2FC (HUVEC [6]): 0.2477
- fold change (FC) (HUVEC [7]): 0.0058

Compound: COc1ccc(Cn2nc(-c3ccccc3)c3cc(Nc4ccc(N5CCN(C)CC5)cc4)nc(N4CCN(C)CC4)c32)cc1
- fold change (FC) (HUVEC [8]): 0.5166
- fold change (FC) (HUVEC [9]): -0.1528
- log2FC (HUVEC [10]): 0.5844
- log2FC (HUVEC [11]): 0.4634
- fold change (FC) (HUVEC [12]): 0.2063
- fold change (FC) (HUVEC [13]): -0.0934
- fold change (FC) (HUVEC [14]): 0.5468
- fold change (FC) (HUVEC [15]): 0.2528
- fold change (FC) (HUVEC [16]): 0.8911
- fold change (FC) (HUVEC [17]): -0.7427
- log2FC (HUVEC [18]): 0.6094
- log2FC (HUVEC [19]): 0.8028
- fold change (FC) (HUVEC [20]): 1.0317
- Activity [21]: Active
- log2FC (HUVEC [22]): -0.7994
- log2FC (HUVEC [23]): 1.4341
- fold change (FC) (HUVEC [24]): 0.2358
- fold change (FC) (HUVEC [25]): 0.0285
- Activity [26]: Active
- fold change (FC) (HUVEC [27]): -0.5735
- fold change (FC) (HUVEC [28]): -0.6255
- fold change (FC) (HUVEC [29]): 0.2295
- fold change (FC) (HUVEC [30]): 0.2137
- fold change (FC) (HUVEC [31]): -0.1456

Compound: COc1ccc(Cn2nc(-c3ccccc3)c3cc(Nc4ccc(N5CCN(C)CC5)cc4)nc(N4CCNCC4)c32)cc1
- log2FC (HUVEC [32]): 0.4049
- log2FC (HUVEC [33]): 0.5287
- log2FC (HUVEC [34]): -0.1422
- log2FC (HUVEC [35]): 0.0844
